Measurements taken from ChEMBL document CHEMBL1153955, “Indolylarylsulfones bearing natural and unnatural amino acids. Discovery of potent inhibitors of HIV-1 non-nucleoside wild type and resistant mutant strains reverse transcriptase and coxsackie B4 virus” (J Med Chem, 2009).

What was measured:
[1] = tested on: Respiratory syncytial virus; assay: Antiviral activity against RSV Long in human HeLa cells assessed as protection against virus-induced cytopathicity; format: functional, organism-based
Outline: (§1)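 Confluent cell monolayers inoculated with 100 CCID₅₀ virus. After 1-2 h adsorption, residual virus removed and cultures incubated with varying compound concentrations. Cytopathicity scored once it reached completion in untreated infected controls. EC₅₀ = dose reducing virus-induced cytopathogenicity by 50%.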

[2] = tested on: Vesicular stomatitis virus; assay: Antiviral activity against VSV in human HeLa cells assessed as protection against virus-induced cytopathicity; format: functional, organism-based
[3] = tested on: Human immunodeficiency virus 1; assay: Antiviral activity against HIV1 3B in human CEM cells assessed as protection against virus-induced cytopathicity after 4 days; format: functional, organism-based; details: Human immunodeficiency virus 1, 3B, CCRF-CEM, 96 h
Outline: (§2)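 CEM cells (~3 × 10⁵ cells/mL) infected with ~100 CCID₅₀ per mL of HIV-1 (IIIB) or HIV-2 (ROD), then seeded into wells containing compound dilutions. After 4 days at 37 °C, syncytium (giant cell) formation was examined microscopically. EC₅₀ = concentration protecting CEM cells from HIV cytopathicity by 50%.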

[4] = tested on: Human immunodeficiency virus 2; assay: Antiviral activity against HIV2 ROD in human CEM cells assessed as protection against virus-induced cytopathicity after 4 days; format: functional, organism-based; details: Human immunodeficiency virus 2, ROD, CCRF-CEM, 96 h; outline: as §2
L1210 = assay: Antiproliferative activity against mouse L1210 cells after 2 days; format: cell-based; details: L1210, 48 h
Outline: (§3)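 Cells seeded at 5 × 10⁴ to 7.5 × 10⁴ cells/200 µL with or without serial compound dilutions; incubated at 37 °C for 2 days (L1210) or 3 days (Molt4/C8, CEM). Cell numbers counted with a Coulter counter. CC₅₀ = concentration reducing proliferation by 50% versus untreated controls, read from plots of cell number (% of control) against concentration. Means of at least two independent experiments.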

[5] = Antiproliferative activity against human Molt4/C8 cells after 3 days; format: cell-based; details: MOLT-4, 72 h; outline: as §3
CCRF-CEM = assay: Antiproliferative activity against human CEM cells after 3 days; format: cell-based; details: 72 h; outline: as §3
[6] = tested on: Human immunodeficiency virus 1; assay: Antiviral activity against HIV1 with reverse transcriptase L100I mutation in human CEM cells assessed as protection against virus-induced cytopathicity; format: functional, organism-based; details: Human immunodeficiency virus 1, CCRF-CEM
Outline: (§4)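 CEM cells (~3 × 10⁵ cells/mL) were infected with ~100 CCID₅₀ virus per mL and seeded with serial compound dilutions. After 4 days at 37 °C, syncytium (giant cell) formation was scored microscopically. EC₅₀ is the concentration giving 50% protection against virus cytopathicity.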

[7] = tested on: Human immunodeficiency virus 1; assay: Antiviral activity against HIV1 with reverse transcriptase K103N mutation in human CEM cells assessed as protection against virus-induced cytopathicity; format: functional, organism-based; details: Human immunodeficiency virus 1, CCRF-CEM; outline: as §4
[8] = tested on: Human immunodeficiency virus 1; assay: Antiviral activity against HIV1 with reverse transcriptase Y181C mutation in human CEM cells assessed as protection against virus-induced cytopathicity; format: functional, organism-based; details: Human immunodeficiency virus 1, CCRF-CEM; outline: as §4
[9] = tested on: Human immunodeficiency virus 1; assay: Antiviral activity against HIV1 with reverse transcriptase Y181I mutation in human CEM cells assessed as protection against virus-induced cytopathicity; format: functional, organism-based; details: Human immunodeficiency virus 1, CCRF-CEM; outline: as §4
[10] = tested on: Human immunodeficiency virus 1; assay: Antiviral activity against HIV1 with reverse transcriptase Y188L mutation in human CEM cells assessed as protection against virus-induced cytopathicity; format: functional, organism-based; details: Human immunodeficiency virus 1, CCRF-CEM; outline: as §4
[11] = biological target: Human immunodeficiency virus type 1 reverse transcriptase (Human immunodeficiency virus 1, UniProt Q72547); assay: Inhibition of HIV1 reverse transcriptase p66/p51; details: read-out: IC50
[12] = biological target: Human immunodeficiency virus type 1 reverse transcriptase (Human immunodeficiency virus 1, UniProt Q72547, L100I); assay: Inhibition of HIV1 reverse transcriptase p66/p51 L100I mutant; details: read-out: IC50
Outline: (§5)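 Substrate was 0.5 µg poly(rA)/oligo(dT) 10:1 (0.3 µM 3′-OH ends) with 10 µM [³H]dTTP, at 37 °C. Acid-precipitable radioactivity was counted on GF/C filters after TCA washes.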

[13] = biological target: Human immunodeficiency virus type 1 reverse transcriptase (Human immunodeficiency virus 1, UniProt Q72547, K103N); assay: Inhibition of HIV1 reverse transcriptase p66/p51 K103N mutant; details: read-out: IC50; outline: as §5
[14] = biological target: Human immunodeficiency virus type 1 reverse transcriptase (Human immunodeficiency virus 1, UniProt Q72547, Y181I); assay: Inhibition of HIV1 reverse transcriptase p66/p51 Y181I mutant; details: read-out: IC50; outline: as §5
[15] = Cytotoxicity against human HeLa cells assessed as drug level causing microscopically detectable alteration of normal cell morphology after 3 days; format: cell-based
Outline: (§6)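 Serial compound dilutions added to confluent HeLa or Vero monolayers. MCC = minimum concentration causing microscopically detectable alteration of cell morphology after 3 days of incubation.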

[16] = Cytotoxicity against african green monkey Vero cells assessed as drug level causing microscopically detectable alteration of normal cell morphology after 3 days; format: cell-based; details: chlorocebus sabaeus; outline: as §6
Coxsackievirus B4 [17] = assay: Antiviral activity against Coxsackievirus B4 in human HeLa cells assessed as protection against virus-induced cytopathicity; format: functional, organism-based; details: Enterovirus B; outline: as §1
Coxsackievirus B4 [18] = assay: Antiviral activity against Coxsackievirus B4 in african green monkey Vero cells assessed as protection against virus-induced cytopathicity; format: functional, organism-based; details: Enterovirus B; outline: as §1
Human respirovirus 3 = assay: Antiviral activity against Parainfluenza virus type 3 in african green monkey Vero cells assessed as protection against virus-induced cytopathicity; format: functional, organism-based; details: Human respirovirus 3, Vero; outline: as §1
[19] = tested on: Mammalian orthoreovirus 1; assay: Antiviral activity against Reovirus 1 in african green monkey Vero cells assessed as protection against virus-induced cytopathicity; format: functional, organism-based; details: Mammalian orthoreovirus 1, Vero; outline: as §1
Sindbis virus = assay: Antiviral activity against Sindbis virus in african green monkey Vero cells assessed as protection against virus-induced cytopathicity; format: functional, organism-based; outline: as §1
Punta Toro virus = assay: Antiviral activity against Punta Toro virus in african green monkey Vero cells assessed as protection against virus-induced cytopathicity; format: functional, organism-based; outline: as §1
[20] = Cytotoxicity against human HEL cells assessed as drug level causing microscopically detectable alteration of normal cell morphology after 3 days; format: cell-based
Human alphaherpesvirus 1 [21] = assay: Antiviral activity against HSV1 KOS in human HEL cells assessed as protection against virus-induced cytopathicity; format: functional, organism-based; details: Human alphaherpesvirus 1, KOS
Human alphaherpesvirus 2 = assay: Antiviral activity against HSV2 G in human HEL cells assessed as protection against virus-induced cytopathicity; format: functional, organism-based; details: Human alphaherpesvirus 2, strain G; outline: as §1
Vaccinia virus = assay: Antiviral activity against Vaccinia virus Lederle in human HEL cells assessed as protection against virus-induced cytopathicity; format: functional, organism-based; details: Orthopoxvirus vaccinia
[22] = tested on: Vesicular stomatitis virus; assay: Antiviral activity against VSV in human HEL cells assessed as protection against virus-induced cytopathicity; format: functional, organism-based
Human alphaherpesvirus 1 [23] = assay: Antiviral activity against thymidine kinase deficient and acyclovir resistant HSV1 KOS in human HEL cells assessed as protection against virus-induced cytopathicity; format: functional, organism-based; details: Human alphaherpesvirus 1, KOS
[24] = Cytotoxicity against MDCK cells assessed as drug level causing microscopically detectable alteration of normal cell morphology; format: cell-based, Canis lupus familiaris; details: dog
[25] = Cytotoxicity against MDCK cells by MTS assay; format: cell-based, Canis lupus familiaris; details: dog
Influenza A virus [26] = assay: Antiviral activity against influenza H1N1 virus in MDCK cells assessed as reduction of virus-induced cytopathicity by visual cytopathic effect scoring method; format: functional, organism-based
Influenza A virus [27] = assay: Antiviral activity against influenza H1N1 virus in MDCK cells assessed as reduction of virus-induced cytopathicity by MTS method; format: functional, organism-based; details: Influenza A virus, H1N1, MDCK
Influenza A virus H3N2 [28] = assay: Antiviral activity against influenza H3N2 virus in MDCK cells assessed as reduction of virus-induced cytopathicity by visual cytopathic effect scoring method; format: functional, organism-based
Influenza A virus H3N2 [29] = assay: Antiviral activity against influenza H3N2 virus in MDCK cells assessed as reduction of virus-induced cytopathicity by MTS method; format: functional, organism-based
Influenza B virus [30] = assay: Antiviral activity against influenza B virus in MDCK cells assessed as reduction of virus-induced cytopathicity by visual cytopathic effect scoring method; format: functional, organism-based
Influenza B virus [31] = assay: Antiviral activity against influenza B virus in MDCK cells assessed as reduction of virus-induced cytopathicity by MTS method; format: functional, organism-based
[32] = Cytotoxicity against feline CRFK cells by MTS assay; format: cell-based, Felis catus; details: cat
Feline coronavirus = assay: Antiviral activity against Feline coronavirus in feline […] cells assessed as inhibition of virus-induced cytopathicity; format: functional, organism-based; details: Alphacoronavirus 1
Felid alphaherpesvirus 1 = assay: Antiviral activity against Feline herpesvirus in feline […] cells assessed as inhibition of virus-induced cytopathicity; format: functional, organism-based

SMILES: Cc1cc(C)cc(S(=O)(=O)c2c(C(=O)NCCS(N)(=O)=O)[nH]c3ccc(Cl)cc23)c1
- EC50 [1]: > 4 µM
- EC50 [2]: > 4 µM
- EC50 [3]: 0.0014 µM
- EC50 [4]: > 10 µM
- IC50 (L1210): 20 µM
- IC50 [5]: 12 µM
- IC50 (CCRF-CEM): 14 µM
- IC50 [6]: 0.0012 µM
- IC50 [7]: 0.04 µM
- IC50 [8]: 0.23 µM
- IC50 [9]: > 1 µM
- IC50 [10]: > 1 µM
- IC50 [11]: 0.0004 µM
- IC50 [12]: 0.025 µM
- IC50 [13]: 0.584 µM
- IC50 [14]: > 40 µM
- MCC at 72 h [15]: 20 µM
- MCC at 72 h [16]: 100 µM
- EC50 (Coxsackievirus B4 [17]): > 4 µM
- EC50 (Coxsackievirus B4 [18]): 9 µM
- EC50 (Human respirovirus 3): > 20 µM
- EC50 [19]: 20 µM
- EC50 (Sindbis virus): 20 µM
- EC50 (Punta Toro virus): 20 µM
- MCC at 72 h [20]: 20 µM
- EC50 (Human alphaherpesvirus 1 [21]): > 4 µM
- EC50 (Human alphaherpesvirus 2): > 4 µM
- EC50 (Vaccinia virus): > 4 µM
- EC50 [22]: > 4 µM
- EC50 (Human alphaherpesvirus 1 [23]): > 4 µM
- MCC [24]: 20 µM
- CC50 [25]: 7.9 µM
- EC50 (Influenza A virus [26]): > 4 µM
- EC50 (Influenza A virus [27]): > 4 µM
- EC50 (Influenza A virus H3N2 [28]): > 4 µM
- EC50 (Influenza A virus H3N2 [29]): > 4 µM
- EC50 (Influenza B virus [30]): > 4 µM
- EC50 (Influenza B virus [31]): > 4 µM
- CC50 [32]: 8.5 µM
- EC50 (Feline coronavirus): > 4 µM
- EC50 (Felid alphaherpesvirus 1): > 4 µM

SMILES: Cc1cc(C)cc(S(=O)(=O)c2c(C(=O)NCC(N)=O)[nH]c3ccc(Cl)cc23)c1
- EC50 [1]: > 100 µM
- EC50 [2]: > 100 µM
- EC50 [3]: 0.0019 µM
- EC50 [4]: > 50 µM
- IC50 (L1210): 220 µM
- IC50 [5]: 15 µM
- IC50 (CCRF-CEM): 92 µM
- IC50 [6]: 0.008 µM
- IC50 [7]: 0.029 µM
- IC50 [8]: 0.074 µM
- IC50 [9]: > 1 µM
- IC50 [10]: 0.69 µM
- IC50 [11]: 0.026 µM
- IC50 [12]: 0.161 µM
- IC50 [13]: 0.28 µM
- IC50 [14]: 1.65 µM
- MCC at 72 h [15]: 100 µM
- MCC at 72 h [16]: > 100 µM
- EC50 (Coxsackievirus B4 [17]): ≥ 20 µM
- EC50 (Coxsackievirus B4 [18]): > 100 µM
- EC50 (Human respirovirus 3): > 100 µM
- EC50 [19]: > 100 µM
- EC50 (Sindbis virus): > 100 µM
- EC50 (Punta Toro virus): > 100 µM
- MCC at 72 h [20]: > 100 µM
- EC50 (Human alphaherpesvirus 1 [21]): > 100 µM
- EC50 (Human alphaherpesvirus 2): > 100 µM
- EC50 (Vaccinia virus): > 100 µM
- EC50 [22]: > 100 µM
- EC50 (Human alphaherpesvirus 1 [23]): > 100 µM
- MCC [24]: 20 µM
- CC50 [25]: 44.1 µM
- EC50 (Influenza A virus [26]): > 4 µM
- EC50 (Influenza A virus [27]): > 4 µM
- EC50 (Influenza A virus H3N2 [28]): > 4 µM
- EC50 (Influenza A virus H3N2 [29]): > 4 µM
- EC50 (Influenza B virus [30]): > 4 µM
- EC50 (Influenza B virus [31]): > 4 µM
- CC50 [32]: > 100 µM
- EC50 (Feline coronavirus): > 100 µM
- EC50 (Felid alphaherpesvirus 1): > 100 µM
